According to the array DNA melting data of Ke et al. (doi:10.1101/2024.01.08.574731):

What was measured:
[1] = melting temperature; fluorescence melt of hairpins on a sequencing array, two-state fit, raised by 9.35 °C to match UV melts; settings: sodium 0.088 M
How it was run: (§1)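 Melting temperature and folding enthalpy were derived from bootstrapped two-state fits. The fitted temperatures were raised by 9.35 °C to agree with UV melts, and four replicates were combined by inverse variance. The underlying data were Cy3 fluorescence images of library hairpins, with annealed Cy3 and quencher oligos, on a sequenced MiSeq flow cell in 50 mM Na-HEPES pH 8.0, 25 mM NaCl, taken in 2.5 °C steps up to 60 °C, normalised to pre-quench Cy3 and to control constructs.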

[2] = folding enthalpy; higher = less favourable; fluorescence melt of hairpins on a sequencing array, two-state fit; settings: sodium 0.088 M
How it was run: as §1

| Sequence | Tm [1] | folding enthalpy [2] |
| --- | --- | --- |
| GTTAACGGAAACGCTAAC ((((.((....)).)))) | 36.2 °C | -28.1 kcal/mol |
| GTTAACGGAAACGTTGAC ((.((((....)))).)) | 46.3 °C | -26.9 kcal/mol |
| GTTAAGGAAACTTAAC ((((((....)))))) | 43 °C | -29 kcal/mol |
| GTTAATGGAAACGTTAAC (((((.(....).))))) | 35.7 °C | -29.2 kcal/mol |
| GTTACACGAAAGTGGAAC (((.(((....))).))) | 56.7 °C | -36.7 kcal/mol |
| GTTACAGGAAACCGTAAC (((((.(....).))))) | 39.4 °C | -35.6 kcal/mol |
| GTTACAGGAAACTGTAAC (((((((....))))))) | 55.5 °C | -42.8 kcal/mol |
| GTTACCGAAAGGTTAAAC ((((((....)))..))) | 30.6 °C | -9.83 kcal/mol |
| GTTACCGGAAACGGTAAC (((((((....))))))) | 63.2 °C | -42.4 kcal/mol |
| GTTACGCGAAAGCGAAC (((.(((....)))))) | 40 °C | -13.7 kcal/mol |
| GTTACGCGAAAGCGGAAC (((.(((....))).))) | 67.5 °C | -26.8 kcal/mol |
| GTTACGGAAACGTAAC ((((((....)))))) | 56.8 °C | -38.1 kcal/mol |
| GTTACGGCGAAAGCCAAC (((..(((....)))))) | 25 °C | -8.79 kcal/mol |
| GTTACGGGAAACCGTAGC (.(((((....))))).) | 48.5 °C | -18.3 kcal/mol |
| GTTACGTCGAAAGACAAC (((..(((....)))))) | 24.5 °C | -10.3 kcal/mol |
| GTTACTCGAAAGAGGAAC (((.(((....))).))) | 53.6 °C | -36.2 kcal/mol |
| GTTAGCCCGAAAGGGAAC (((..(((....)))))) | 28.1 °C | -11.5 kcal/mol |
| GTTAGCGGAAACGCTAAC (((((((....))))))) | 66.7 °C | -42.7 kcal/mol |
| GTTAGCGGAAACGCTGAC ((.((((....)))).)) | 52.3 °C | -29.4 kcal/mol |
| GTTAGGAAACTAAC (((((....))))) | 41.4 °C | -15.7 kcal/mol |
| GTTAGGACGAAAGTCAAC (((..(((....)))))) | 28.8 °C | -10.7 kcal/mol |
| GTTAGGCGAAAGCCAAAC (((.(((....))).))) | 50.3 °C | -15.9 kcal/mol |
| GTTAGGGGAAACCCTAAC (((((((....))))))) | 57.9 °C | -40.5 kcal/mol |

| Sequence | Tm [1] | folding enthalpy [2] |
| --- | --- | --- |
| GTTAGGGGAAACTCTAAC (((((.(....).))))) | 38.3 °C | -29.2 kcal/mol |
| GTTAGGTCGAAAGACAAC (((..(((....)))))) | 27.2 °C | -11.1 kcal/mol |
| GTTAGTCGAAAGACAAAC (((.(((....))).))) | 41.2 °C | -21.9 kcal/mol |
| GTTAGTCGAAAGACAAC (((.(((....)))))) | 39.5 °C | -20.4 kcal/mol |
| GTTATCCGAAAGGAGAAC (((.(((....))).))) | 51.1 °C | -37.4 kcal/mol |
| GTTATCGAAAGATAAAC ((((((....))).))) | 32.9 °C | -20.9 kcal/mol |
| GTTATCGAAAGATATAAC ((((((....)))..))) | 29.3 °C | -11.3 kcal/mol |
| GTTATGACGAAAGTCAAC (((..(((....)))))) | 26.2 °C | -10.5 kcal/mol |
| GTTATGGGAAACCATGAC ((.((((....)))).)) | 43.5 °C | -34.4 kcal/mol |
| GTTATTCCGAAAGGAAAC (((..(((....)))))) | 21.5 °C | -7.61 kcal/mol |
| GTTATTCGAAAGAAAAAC (((.(((....))).))) | 29.9 °C | -19.6 kcal/mol |
| GTTATTCGAAAGAAGAAC (((.(((....))).))) | 42.7 °C | -28.3 kcal/mol |
| GTTATTGAAAAATAAC ((((((....)))))) | 37.5 °C | -25 kcal/mol |
| GTTATTGCGAAAGCAAAC (((..(((....)))))) | 29.1 °C | -10.3 kcal/mol |
| GTTCAAGGAAACTCGAAC ((((.((....)).)))) | 28.7 °C | -11.7 kcal/mol |
| GTTCAAGGAAACTTGAAC (((((((....))))))) | 53.9 °C | -46.1 kcal/mol |
| GTTCACGAAAGTGATAAC ((((((....)))..))) | 35 °C | -10.8 kcal/mol |
| GTTCACGGAAACGCGAAC ((((.((....)).)))) | 48.3 °C | -47.1 kcal/mol |
| GTTCACGGAAACGTAAAC (((.(((....))).))) | 34.9 °C | -11.4 kcal/mol |
| GTTCAGGCGAAAGCCAAC (((..(((....)))))) | 26.1 °C | -8.95 kcal/mol |
| GTTCAGGGAAACTTGAAC (((((.(....).))))) | 40.7 °C | -22.8 kcal/mol |
| GTTCATGAAAATGAAC ((((((....)))))) | 52 °C | -33 kcal/mol |
